Results from different studies.
Read-out: cell growth or viability

Compound | cell line | test | conditions | measurement | value
NS(=O)(=O)c1ccc(-c2ccc(Nc3ccc(Cl)cc3)cc2)cc1 | HEK-293T | MTT | 100 µM | viability | 76%
NS(=O)(=O)OC[C@H]1C[C@@H](Nc2ccnc3cc(-c4cccc(SC(F)(F)F)c4)nn23)[C@H](O)[C@@H]1O | HEK-293T | ATP luminescence | 24 h | EC50 | 0.296 µM
OCc1ccc(-c2nn(Cc3ccccc3)c3ccccc23)o1 | HepG2 | ATP luminescence | – | IC50 | 7.14 µM
NS(=O)(=O)c1ccc(-c2ccc(Nc3ccncc3)cc2)cc1 | HEK-293T | MTT | 100 µM | viability | 69%
CCN(c1ccc(C)cc1)c1ccc(NC(=O)CN(C)c2ccccc2N2CCCC2=O)cn1 | HepG2 | ATP luminescence | 48 h | CC50 | > 40 µM
O=c1c2c([nH]c3cc(Oc4ccc(OC(F)(F)F)cc4)ccc13)CCCC2 | HepG2 | MTT | 48 h | IC50 | > 50 µM
c1cnc2c(c1)ccc1cccnc12 | HEK-293T | MTT | 12.5 µg/mL, 24 h | viability | > 80%
Cc1ccc(N(C)c2ccc(NC(=O)CN(C)c3ccccc3N3CCCC3=O)cc2)nc1 | HepG2 | ATP luminescence | 48 h | CC50 | > 40 µM
